Test results from ChEMBL document CHEMBL1157729, “Structure-activity relationship and mechanism of action studies of manzamine analogues for the control of neuroinflammation and cerebral infections” (J Med Chem, 2010).
pIC50: −log10 of the molar value. Values after ≈ are worked out from the molar mass of the structure shown. Active and inactive are the calls of the source. The rule behind the calls is not given here.

What was measured:
Plasmodium berghei [1] = experiment: Antiplasmodial activity against Plasmodium berghei NK65 infected in Swiss Webster mice (Mus musculus) assessed as average parasitaemia at 200 mg/kg, perorally administered 1 day after infection measured after 10 days post infection; assay type: functional; conditions: route oral
In short: (§1)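 Male Swiss Webster mice (18-20 g, ≥5/group) inoculated i.p. with 2×10^7 P. berghei NK-65 parasitized RBC, given a single oral dose (100 μl, SSV or dilute HCl vehicle); parasitemia by Giemsa-stained tail blood smears days 5–28; activity as % decrease versus untreated controls on day 5.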

Plasmodium berghei [2] = experiment: Antiplasmodial activity against Plasmodium berghei NK65 infected in Swiss Webster mice (Mus musculus) assessed as inhibition of parasitaemia at 200 mg/kg, perorally administered 1 day after infection measured after 5 days post infection; assay type: functional; design: Activity: scale not given: the % may be the effect or the level left; conditions: route oral; in short: as §1
Plasmodium berghei [3] = experiment: Antiplasmodial activity against Plasmodium berghei NK65 infected in Swiss Webster mice (Mus musculus) assessed as average parasitaemia at 200 mg/kg, perorally administered 1 day after infection measured after 21 days post infection; assay type: functional; conditions: route oral
In short: (§2)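 Male Swiss Webster mice (18-20 g), at least 5 per group, were inoculated ip with 2×10^7 P. berghei NK-65-parasitized red cells from a donor mouse and given a single oral dose (100 μl). Stock was made in SSV or 0.1 M HCl and diluted in SSV or 0.01 M HCl. Parasitemia was read from Giemsa-stained tail blood smears from day 5 to day 28. Cure meant no parasitemia through day 28.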

Plasmodium berghei [4] = experiment: Antiplasmodial activity against Plasmodium berghei NK65 infected in Swiss Webster mice (Mus musculus) assessed as average parasitaemia at 200 mg/kg, perorally administered 1 day after infection measured after 14 days post infection; assay type: functional; conditions: route oral; in short: as §2
Plasmodium berghei [5] = experiment: Antiplasmodial activity against Plasmodium berghei NK65 infected in Swiss Webster mice (Mus musculus) assessed as average parasitaemia at 200 mg/kg, perorally administered 1 day after infection measured after 5 days post infection; assay type: functional; conditions: route oral; in short: as §2
Plasmodium berghei [6] = experiment: Antiplasmodial activity against Plasmodium berghei NK65 infected in Swiss Webster mice (Mus musculus) assessed as parasitaemia cure at 200 mg/kg, perorally administered 1 day after infection measured after 28 days post infection; assay type: functional; conditions: route oral; in short: as §2
[7] = Selectivity index, ratio of IC50 for african green monkey (Cercopithecus aethiops) Vero cells to IC50 for chloroquine-resistant Plasmodium falciparum W2; assay type: toxicity, cell-based
[8] = Antineuroinflammatory activity in LPS-stimulated rat neonatal microglia assessed as inhibition of PMA-induced superoxide anion production preincubated 15 mins prior to PMA challenge measured after 70 mins; assay type: functional, cell-based
Plasmodium berghei [9] = experiment: Antiplasmodial activity against Plasmodium berghei NK65 infected in Swiss Webster mice (Mus musculus) assessed as suppression of parasitaemia at 10 mg/kg, intraperitoneally administered 1 day after infection for 3 days measured after 7 days post infection relative to control; assay type: functional; conditions: route intraperitoneal
[10] = Selectivity index, ratio of IC50 for african green monkey (Cercopithecus aethiops) Vero cells to IC50 for chloroquine-sensitive Plasmodium falciparum; assay type: toxicity, cell-based
Plasmodium berghei [11] = experiment: Antiplasmodial activity against Plasmodium berghei NK65 infected in Swiss Webster mice (Mus musculus) assessed as survivability at 10 mg/kg, intraperitoneally administered 1 day after infection for 3 days measured after 28 days post infection; assay type: functional, organism-based; design: dose 10 mg/kg
Plasmodium berghei [12] = experiment: Antiplasmodial activity against Plasmodium berghei NK65 infected in Swiss Webster mice (Mus musculus) assessed as parasitaemia cure at 10 mg/kg, intraperitoneally administered 1 day after infection measured after 28 days post infection; assay type: functional
Plasmodium berghei [13] = experiment: Antiplasmodial activity against Plasmodium berghei NK65 infected in Swiss Webster mice (Mus musculus) assessed as suppression of parasitaemia at 10 mg/kg, intraperitoneally administered 1 day after infection for 3 days measured after 5 days post infection relative to control; assay type: functional; conditions: route intraperitoneal
[14] = Antineuroinflammatory activity in LPS-stimulated rat neonatal microglia assessed as inhibition of PMA-induced TXB2 production preincubated 15 mins prior to PMA challenge measured after 70 mins; assay type: functional, cell-based
Plasmodium berghei [15] = experiment: Antiplasmodial activity against Plasmodium berghei NK65 infected in Swiss Webster mice (Mus musculus) at 10 mg/kg, intraperitoneally administered 1 day after infection for 3 days; assay type: functional; conditions: route intraperitoneal
[16] = system: Mycobacterium tuberculosis; experiment: Antimycobacterial activity against Mycobacterium tuberculosis; assay type: functional
Plasmodium berghei [17] = experiment: Toxicity in Plasmodium berghei NK65 infected Swiss Webster mice (Mus musculus) assessed as weight loss at 10 mg/kg, intraperitoneally administered 1 day after infection measured after 28 days post infection; assay type: organism-based; design: dose 10 mg/kg, route intraperitoneal; conditions: in vivo, ip, 672 h
[18] = Antineuroinflammatory activity in LPS-stimulated rat neonatal microglia assessed as drug level causing 50% PMA-induced LDH release preincubated 15 mins prior to PMA challenge measured after 70 mins; assay type: functional
In short: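 Neonatal rat microglia (2 × 10^5/well) primed with E. coli LPS 0.3 ng/mL for 17 h at 35.9 °C, washed with HBSS, given compound (0.01–10 μM) or DMSO 15 min, then PMA 1 μM; LDH read spectrophotometrically after 70 min; LDH50 relative to Triton X-100 (0.1%) release; duplicates.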

HeLa [19] = experiment: Cell cycle arrest in human HeLa cells assessed as increase in S phase accumulation at 10 uM after 24 hrs by FACS analysis; assay type: functional
HeLa [20] = experiment: Cell cycle arrest in human HeLa cells assessed as increase in S phase accumulation at 5 uM after 24 hrs by FACS analysis; assay type: functional
HeLa [21] = experiment: Cell cycle arrest in human HeLa cells assessed as decrease in G2/M phase accumulation at 10 uM after 24 hrs by FACS analysis; assay type: functional; design: scale not given: the % may be the effect or the level left
HeLa [22] = experiment: Cell cycle arrest in human HeLa cells assessed as increase in G0/G1 phase accumulation at 5 uM after 24 hrs by FACS analysis; assay type: functional
HeLa [23] = experiment: Cell cycle arrest in human HeLa cells assessed as increase in G0/G1 phase accumulation at 20 uM after 24 hrs by FACS analysis; assay type: functional
Candida albicans = experiment: Antifungal activity against Candida albicans ATCC 90028; assay type: functional, organism-based
In short: (§3)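 Broth microdilution per modified CLSI method; samples serially diluted in 20% DMSO/saline, tested in duplicate; inocula set by OD630 of suspensions in incubation broth; growth read at 630 nm before and after incubation; amphotericin B drug control.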

Plasmodium falciparum [24] = experiment: Antiplasmodial activity against chloroquine-sensitive Plasmodium falciparum D6 after 72 hrs by LDH assay; assay type: functional, organism-based; conditions: Plasmodium falciparum, D6, 72 h; read-out: IC50
HeLa [25] = experiment: Cell cycle arrest in human HeLa cells assessed as decrease in G2/M phase accumulation at 3 uM after 24 hrs by FACS analysis; assay type: functional; design: scale not given: the % may be the effect or the level left
HeLa [26] = experiment: Cell cycle arrest in human HeLa cells assessed as decrease in G2/M phase accumulation at 5 uM after 24 hrs by FACS analysis; assay type: functional; design: scale not given: the % may be the effect or the level left
Cryptococcus neoformans = experiment: Antifungal activity against Cryptococcus neoformans ATCC 90113; assay type: functional, organism-based; in short: as §3
HeLa [27] = experiment: Cytotoxicity against human HeLa cells after 48 hrs by trypan blue exclusion assay; assay type: functional
[28] = system: Mycobacterium tuberculosis; experiment: Antimycobacterial activity against Mycobacterium tuberculosis H37Rv; assay type: functional, organism-based
HeLa [29] = experiment: Cell cycle arrest in human HeLa cells assessed as increase in G0/G1 phase accumulation at 10 uM after 24 hrs by FACS analysis; assay type: functional
HeLa [30] = experiment: Cell cycle arrest in human HeLa cells assessed as increase in S phase accumulation at 3 uM after 24 hrs by FACS analysis; assay type: functional
HeLa [31] = experiment: Cell cycle arrest in human HeLa cells assessed as decrease in G2/M phase accumulation at 20 uM after 24 hrs by FACS analysis; assay type: functional; design: scale not given: the % may be the effect or the level left
Plasmodium falciparum [32] = experiment: Antiplasmodial activity against chloroquine-resistant Plasmodium falciparum W2 after 72 hrs by LDH assay; assay type: functional, organism-based; conditions: Plasmodium falciparum, W2, 72 h; read-out: IC50
[33] = system: Mycobacterium intracellulare; experiment: Antimycobacterial activity against Mycobacterium intracellular ATCC 23068; assay type: functional, organism-based
In short: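 Modified Franzblau method; samples serially diluted in 20% DMSO/saline, tested in duplicate; inoculum set by OD630; fluorescence read at 544ex/590em before and after incubation; ciprofloxacin drug control.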

HeLa [34] = experiment: Cell cycle arrest in human HeLa cells assessed as increase in G0/G1 phase accumulation at 3 uM after 24 hrs by FACS analysis; assay type: functional
Vero = experiment: Cytotoxicity against african green monkey Vero cells after 48 hrs by neutral red assay; assay type: cell-based; conditions: chlorocebus sabaeus
In short: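 Vero cells seeded at 25,000/well and grown 24 h, then exposed to serially diluted samples for 48 h. Viable cells measured by neutral red assay, with doxorubicin as positive control. IC50 taken from dose-response curves.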

HeLa [35] = experiment: Cell cycle arrest in human HeLa cells assessed as increase in S phase accumulation at 20 uM after 24 hrs by FACS analysis; assay type: functional
Tubulin (Sus scrofa) [36] = target: T1, Tubulin (Sus scrofa) (UniProt P02554+P02550); experiment: Inhibition of pig brain tubulin polymerization up to 30 mins by turbidimetry
T1 sequence (P02550 whole entry, looked up): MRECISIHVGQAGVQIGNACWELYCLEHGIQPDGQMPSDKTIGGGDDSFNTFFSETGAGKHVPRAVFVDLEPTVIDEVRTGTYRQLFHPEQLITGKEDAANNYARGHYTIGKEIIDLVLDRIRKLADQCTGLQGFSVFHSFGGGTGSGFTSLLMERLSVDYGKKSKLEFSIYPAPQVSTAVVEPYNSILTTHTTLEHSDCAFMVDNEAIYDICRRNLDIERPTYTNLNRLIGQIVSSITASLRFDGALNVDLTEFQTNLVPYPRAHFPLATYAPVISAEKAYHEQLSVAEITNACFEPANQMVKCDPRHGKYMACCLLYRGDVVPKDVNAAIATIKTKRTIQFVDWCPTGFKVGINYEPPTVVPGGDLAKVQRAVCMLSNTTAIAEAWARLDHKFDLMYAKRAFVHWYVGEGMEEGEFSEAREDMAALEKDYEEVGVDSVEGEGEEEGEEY
T1 sequence (P02554 whole entry, looked up): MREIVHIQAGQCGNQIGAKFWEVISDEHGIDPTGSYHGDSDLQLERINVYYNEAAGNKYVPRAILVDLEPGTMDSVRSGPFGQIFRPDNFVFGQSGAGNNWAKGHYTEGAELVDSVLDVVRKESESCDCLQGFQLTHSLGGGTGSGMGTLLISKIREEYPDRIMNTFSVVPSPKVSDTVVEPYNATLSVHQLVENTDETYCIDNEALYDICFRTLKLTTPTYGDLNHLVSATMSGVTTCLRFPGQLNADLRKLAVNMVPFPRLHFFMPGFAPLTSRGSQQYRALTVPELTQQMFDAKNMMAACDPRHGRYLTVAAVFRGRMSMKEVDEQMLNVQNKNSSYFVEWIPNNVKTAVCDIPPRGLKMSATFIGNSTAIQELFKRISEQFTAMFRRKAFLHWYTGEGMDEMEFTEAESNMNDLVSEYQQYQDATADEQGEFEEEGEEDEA

Tubulin (Sus scrofa) [37] = target: T1, Tubulin (Sus scrofa); experiment: Inhibition of pig brain tubulin polymerization after 30 to 60 mins in presence of GTP and glutamate by turbidimetry

SMILES: C=C[C@H]1CN2CC[C@H]1C[C@H]2[C@H](O)c1ccnc2ccc(OC)cc12 [QUININE]
- Activity (Plasmodium berghei [1]): 14%
- Activity (Plasmodium berghei [2]): 26%
- Activity (Plasmodium berghei [3]): 45%
- Activity (Plasmodium berghei [4]): 32%
- Activity (Plasmodium berghei [5]): 7.3%
- Activity (Plasmodium berghei [6]): 0%

SMILES: Oc1cccc2c1[nH]c1c(C3=C[C@@]4(O)CC/C=C\CCCCN5CC[C@@H]3[C@]3(CC6/C=C\CCCCN6[C@H]34)C5)nccc12 (stereo partly specified)
- selectivity ratio ([7]; Vero cells, read-out: Ratio IC50): 25
- Ratio IC50 ([7]; vero): 140
- pIC50 [8]: < 5.00
- Activity (Plasmodium berghei [9]): 100%
- Ratio IC50 [10]: 180
- Activity (Plasmodium berghei [11]): Active
- Activity (Plasmodium berghei [12]; route intraperitoneal): 80%
- Activity (Plasmodium berghei [13]): 100%
- pIC50 [14]: 6.30
- MST (Plasmodium berghei [15]): > 28 days
- MIC [16]: 0.91 µg/mL (≈ 1.61 µM)
- Activity (Plasmodium berghei [17]): Toxic
- Activity [18]: >10 µM

SMILES: CC(C)Cn1c2ccccc2c2ccnc(C3=C[C@@]4(O)CC/C=C\CCCCN5CC[C@@H]3[C@]3(C[C@@H]6/C=C\CCCCN6[C@H]34)C5)c21 [9-N-ISOBUTYLMANZAMINE A]
- Activity (HeLa [19]): 19.5%
- pIC50 [8]: 5.24
- Activity (HeLa [20]): 16.4%
- Activity (HeLa [21]): 17%
- Activity (HeLa [22]): 54.9%
- Activity (HeLa [23]): 52.3%
- IC50 (Candida albicans): 10 µg/mL (≈ 16.5 µM)
- IC50 (Plasmodium falciparum [24]): 0.039 µg/mL (≈ 0.0645 µM)
- Activity (HeLa [25]): 19.2%
- Activity (HeLa [26]): 17.8%
- IC50 (Cryptococcus neoformans): 3 µg/mL (≈ 4.96 µM)
- Activity (HeLa [27]): >30 µg/mL
- MIC [28]: 4.6 µg/mL (≈ 7.6 µM)
- Activity (HeLa [29]): 51.1%
- Activity (HeLa [30]): 16.6%
- pIC50 [14]: < 5.00
- Activity (HeLa [31]): 17.4%
- IC50 (Plasmodium falciparum [32]): 0.078 µg/mL (≈ 0.129 µM)
- IC50 [33]: 1 µg/mL (≈ 1.65 µM)
- Activity (HeLa [34]): 54.2%
- IC50 (Vero): 0.4 µg/mL (≈ 0.661 µM)
- Activity (HeLa [35]): 19.1%
- Activity [18]: >10 µM

SMILES: O[C@]12C=C(c3nccc4c3[nH]c3ccccc34)[C@@H]3CCN(CCCC/C=C\CC1)C[C@@]31C[C@@H]3/C=C\CCCCN3[C@H]12
- inhibition (Tubulin (Sus scrofa) [36]): inactive
- inhibition (Plasmodium berghei [11]): inactive
- inhibition (Plasmodium berghei [12]): inactive
- inhibition (Tubulin (Sus scrofa) [37]): inactive
